Measured values published in ChEMBL document CHEMBL1149851, “Pestalotheols A-D, bioactive metabolites from the plant endophytic fungus Pestalotiopsis theae” (J Nat Prod, 2008).
Where a name gives a salt, the structure may show the parent alone. Calls of active or inactive are those of the source. The rule behind the calls is not given here.

Tests used:
[1] = test system: Aspergillus fumigatus; assay: Antifungal activity against Aspergillus fumigatus ATCC 10894 assessed as zone of inhibition at 100 ug/disk after 48 hrs
[2] = test system: Enterococcus faecalis; assay: Antibacterial activity against Enterococcus faecalis ATCC 19433 assessed as zone of inhibition at 100 ug/disk after 24 hrs; format: functional, organism-based
Summary of the method: (§1)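 Bacteria grown on Mueller-Hinton agar. Paper disks (6 mm) loaded with 100 µg test compound per disk were placed on the seeded agar surface. Plates were incubated at 37 °C for 24 h, then scored for the presence of a zone of inhibition.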

[3] = Cytotoxicity against human C8166 cells after 4 days by MTT method; format: cell-based
Summary of the method: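 C8166 cells were seeded at 3 × 10⁴/well with or without a range of test-compound concentrations, in triplicate. They were incubated 4 days at 37 °C in humid 5% CO₂, and viability was read by MTT. CC₅₀ is the concentration reducing viable cells by 50%.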

[4] = test system: Staphylococcus aureus; assay: Antibacterial activity against Staphylococcus aureus ATCC 6538 assessed as zone of inhibition at 100 ug/disk after 24 hrs; format: functional, organism-based
Summary of the method: as §1

[5] = test system: Human immunodeficiency virus 1; assay: Inhibition of HIV1 LAI replication in C8166 cells after 4 days by ELISA; format: functional, organism-based; settings: Human immunodeficiency virus 1, LAI, C8166, 96 h
Summary of the method: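 C8166 cells were infected with HIV-1 LAI (MOI 0.058) for 1.5 h at 37 °C, PBS-washed, and seeded at 3 × 10⁴/well with or without compounds; indinavir sulfate was the positive control. After 4 days, supernatant was inactivated with 0.5% Triton X-100 and diluted threefold. p24 was measured by capture ELISA (anti-p24 mAb coat, HRP-anti-p24, OPD, A490), and EC₅₀ was derived from p24 level.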

[6] = Selectivity index, ratio of CC50 for human C8166 cells to EC50 for HIV1 LAI; format: toxicity, cell-based; settings: read-out: Ratio CC50/EC50
Summary of the method: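 Index calculated as CC₅₀/EC₅₀. CC₅₀ came from a 4-day MTT viability assay in C8166 cells run in parallel with a 4-day HIV-1 LAI (MOI 0.058) replication assay in C8166 cells, whose EC₅₀ was read from p24 antigen capture ELISA.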

[7] = test system: Micrococcus luteus; assay: Antibacterial activity against Sarcina lutea CMCC B28001 assessed as zone of inhibition at 100 ug/disk after 24 hrs; format: functional, organism-based
Summary of the method: as §1

[8] = test system: Streptococcus mutans; assay: Antibacterial activity against Streptococcus mutans ATCC 25175 assessed as zone of inhibition at 100 ug/disk after 24 hrs; format: functional, organism-based
Summary of the method: as §1

[9] = test system: Candida albicans; assay: Antifungal activity against Candida albicans ATCC 10231 assessed as zone of inhibition at 100 ug/disk after 48 hrs
[10] = test system: Geotrichum candidum; assay: Antifungal activity against Geotrichum candidum AS2.498 assessed as zone of inhibition at 100 ug/disk after 48 hrs

SMILES	Activity [1]	Activity [2]	CC50 at 96 h [3] [µM]	Activity [4]	EC50 [5] [µM]	selectivity ratio [6]	Activity [7]	Activity [8]	Activity [9]	Activity [10]
CC(C)=C/C=C1/C[C@@H]2O[C@@H](C(C)(C)O)C[C@@]23O[C@H]3[C@@H]1O [PESTALOTHEOL C]	inactive	inactive	163	inactive	16.1	10.1	inactive	inactive	inactive	inactive
CC1(C)CC(=O)c2cc3c(cc2O1)C[C@H](C(C)(C)O)O3	inactive	inactive	–	inactive	–	–	inactive	inactive	inactive	inactive
CC1(C)CC(=O)C2=C(C[C@]3(O)C[C@H](C(C)(C)O)O[C@H]3C2)O1	inactive	inactive	–	inactive	–	–	inactive	inactive	inactive	inactive
CC(C)(C)NC(=O)[C@@H]1CN(Cc2cccnc2)CCN1C[C@@H](O)C[C@@H](Cc1ccccc1)C(=O)N[C@H]1c2ccccc2C[C@H]1O [INDINAVIR SULFATE]	–	–	–	–	0.00818	–	–	–	–	–
CC1(C)CC(=O)C2=C(O1)[C@H](O)[C@]1(O)C[C@H](C(C)(C)O)O[C@H]1C2	inactive	inactive	–	inactive	–	–	inactive	inactive	inactive	inactive
